Experimental data taken from ChEMBL document CHEMBL3797032, “Synthesis and in vitro growth inhibitory activity of novel silyl- and trityl-modified nucleosides” (Bioorg Med Chem, 2016).

Key:
[1] = Growth inhibition of human HL60 cells assessed as cell viability at 100 uM incubated for 24 hrs by MTT assay; assay type: functional; conditions: HL-60, 24 h, read-out: Activity
In short: (§1)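 Leukemic lines (HL-60, K562, Jurkat) grown in suspension in RPMI-1640 + 10% heat-inactivated FBS. Colorectal HT-29 and Caco-2 grown adherent in DMEM + 5–10% FBS. Cells kept at 37 °C, 5% CO2, and checked for viability by trypan blue before use. Single final concentration 100 μM for 24 h at 37 °C, camptothecin as positive control. MTT read-out with formazan dissolved in DMSO; viability expressed relative to untreated control set at 100%.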

[2] = system: Jurkat; test: Growth inhibition of human Jurkat cells assessed as cell viability at 100 uM incubated for 24 hrs by MTT assay; assay type: functional; conditions: read-out: Activity; in short: as §1
[3] = system: K562; test: Growth inhibition of human K562 cells assessed as cell viability at 100 uM incubated for 24 hrs by MTT assay; assay type: functional; conditions: K562, 24 h, read-out: Activity; in short: as §1
[4] = Growth inhibition of human Caco2 cells assessed as cell viability at 100 uM incubated for 24 hrs by MTT assay; assay type: functional; conditions: Caco-2, 24 h, read-out: Activity; in short: as §1
[5] = system: HT-29; test: Growth inhibition of human HT-29 cells assessed as cell viability at 100 uM incubated for 24 hrs by MTT assay; assay type: functional; conditions: HT-29, 24 h, read-out: Activity; in short: as §1
[6] = Growth inhibition of human WBC cells assessed as cell viability at 100 uM incubated for 24 hrs by MTT assay; assay type: cell-based; conditions: WBC cells (white blood cells), read-out: Activity
In short: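 Freshly isolated human peripheral leucocytes from volunteers, exposed at a single final concentration of 100 μM for 24 h, camptothecin as comparator. Viability read by MTT assay with formazan dissolved in DMSO.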

[7] = Growth inhibition of human U373 cells assessed as reduction in cell viability incubated for 72 hrs by MTT assay; assay type: functional, U-373MG ATCC; conditions: U373 MG
In short: (§2)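 Glioma cells grown adherent: Hs683 in DMEM + 5–10% FBS, U373 in Earle's MEM + 10% FBS and 1 mM sodium pyruvate; trypan blue viability check before use. Exposed for 72 h to 0.01–100 μM, narciclasine as positive control. MTT read-out with formazan dissolved in DMSO; GI50 is the concentration giving 50% growth reduction versus untreated controls.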

[8] = Growth inhibition of human Hs683 cells assessed as reduction in cell viability incubated for 72 hrs by MTT assay; assay type: functional; conditions: Hs 683, 72 h; in short: as §2

Structure (SMILES) | viability at 100 µM [1] [%] | viability at 100 µM [2] [%] | viability at 100 µM [3] [%] | viability at 100 µM [4] [%] | viability at 100 µM [5] [%] | viability at 24 h, 100 µM [6] [%] | GI50 [7] [µM] | GI50 [8] [µM]
COc1ccc(C(OC[C@H]2O[C@@H](n3ccc(=O)[nH]c3=O)[C@H](O)[C@@H]2O)(c2ccccc2)c2ccc(OC)cc2)cc1 | 6.5 | 5.2 | 8.3 | 26.1 | 27.8 | 82.7 | 40 | 39
Cc1cn([C@@H]2O[C@H](CO[Si](C)(C)C(C)(C)C)[C@@H](O)[C@H]2O)c(=O)[nH]c1=O | – | – | – | – | – | – | > 100 | 77
COc1ccc(C(OC[C@H]2O[C@@H](n3ccc(=O)n(C(=O)c4ccccc4)c3=O)[C@H](OC(C)=O)[C@@H]2OC(C)=O)(c2ccccc2)c2ccc(OC)cc2)cc1 | – | – | – | – | – | – | 39 | 44
CC[C@@]1(O)C(=O)OCc2c1cc1n(c2=O)Cc2cc3ccccc3nc2-1 [CAMPTOTHECIN] | 23.4 | 8.9 | 39.6 | 12.8 | 11.4 | 34.6 | – | –
CC(=O)O[C@@H]1[C@H](OC(C)=O)[C@@H](CO[Si](c2ccccc2)(c2ccccc2)C(C)(C)C)O[C@H]1n1ccc(=O)[nH]c1=O | 11.2 | > 50 | 35.5 | > 50 | > 50 | 100 | 32 | 29
CC(C)(C)[Si](OC[C@H]1O[C@@H](n2ccc(N)nc2=O)[C@H](O)[C@@H]1O)(c1ccccc1)c1ccccc1 | 26 | 16 | 35.6 | 37.2 | 25.6 | 100 | 28 | 40
O=C1N[C@@H]2C(=C[C@H](O)[C@@H](O)[C@H]2O)c2cc3c(c(O)c21)OCO3 [NARCICLASINE] | – | – | – | – | – | – | 0.029 | 0.04
Cc1cn([C@@H]2O[C@H](CO[Si](C)(C)C(C)(C)C(C)C)[C@@H](O)[C@H]2O)c(=O)[nH]c1=O | – | – | – | – | – | – | 68 | 64
CC(C)(C)[Si](C)(C)OC[C@H]1O[C@@H](n2ccc(=O)[nH]c2=O)[C@H](O)[C@@H]1O | – | – | – | – | – | – | 71 | 84
CC(C)[Si]1(C(C)C)OC[C@H]2O[C@@H](n3ccc(=O)[nH]c3=O)[C@H](O)[C@@H]2O[Si](C(C)C)(C(C)C)O1 | – | – | – | – | – | – | 81 | 83
CC(C)[Si]1(C(C)C)OC[C@H]2O[C@@H](n3ccc(=O)n(C(=O)c4ccccc4)c3=O)[C@H](O)[C@@H]2O[Si](C(C)C)(C(C)C)O1 | – | – | – | – | – | – | 29 | 29
CC(C)(C)[Si](OC[C@H]1O[C@@H](n2cnc3c(N)ncnc32)[C@H](O)[C@@H]1O)(c1ccccc1)c1ccccc1 | 27.9 | 18.3 | 45.5 | > 50 | > 50 | 59.3 | 44 | 46
CC(C)(C)[Si](OC[C@H]1O[C@@H](n2ccc(=O)[nH]c2=O)[C@H](O)[C@@H]1O)(c1ccccc1)c1ccccc1 | 5.6 | 6.3 | 9.4 | 37.4 | 29.4 | 61.5 | 36 | 35
Cc1cn([C@@H]2O[C@@H]3CO[Si](C(C)C)(C(C)C)O[Si](C(C)C)(C(C)C)O[C@H]3[C@H]2O)c(=O)[nH]c1=O | – | – | – | – | – | – | 87 | 91
Cc1cn([C@@H]2O[C@H](CO[Si](c3ccccc3)(c3ccccc3)C(C)(C)C)[C@@H](O)[C@H]2O)c(=O)[nH]c1=O | – | – | – | – | – | – | 25 | 27
CC(C)C(C)(C)[Si](C)(C)OC[C@H]1O[C@@H](n2ccc(=O)[nH]c2=O)[C@H](O)[C@@H]1O | – | – | – | – | – | – | > 100 | > 100
COc1ccc(C(OC[C@H]2O[C@@H](n3ccc(=O)[nH]c3=O)[C@H](OC(C)=O)[C@@H]2OC(C)=O)(c2ccccc2)c2ccc(OC)cc2)cc1 | > 50 | > 50 | > 50 | > 50 | > 50 | 100 | 40 | 28
CC(=O)O[C@@H]1[C@H](OC(C)=O)[C@@H](CO[Si](c2ccccc2)(c2ccccc2)C(C)(C)C)O[C@H]1n1ccc(=O)n(C(=O)c2ccccc2)c1=O | – | – | – | – | – | – | 26 | 35
CC(C)[Si]1(C(C)C)OC[C@H]2O[C@@H](n3ccc(=O)[nH]c3=O)C(=O)[C@@H]2O[Si](C(C)C)(C(C)C)O1 | – | – | – | – | – | – | 71 | 70
